Laboratory results taken from ChEMBL document CHEMBL3102784, “Salicylanilide diethyl phosphates: synthesis, antimicrobial activity and cytotoxicity” (Bioorg Med Chem, 2014).
pIC50: −log10 of the molar value. In brackets after ≈: the same amount, converted by molar mass. Activity calls are given as the source filed them. The rule behind the calls is not given here.

What was measured:
Candida albicans [1] = assay: Antifungal activity against Candida albicans ATCC 44859 after 24 hrs by broth microdilution method; format: functional; conditions: ATCC 44859, 24 h
Procedure, shortened: (§1)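 Broth microdilution in RPMI 1640 with glutamine, fluconazole as reference. For yeasts, MIC is ≥80% growth reduction (IC80) versus control. For filamentous fungi, the value is expressed as IC50. Readings at 24 and 48 h.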

Pichia kudriavzevii [2] = assay: Antifungal activity against Candida krusei E28 after 48 hrs by broth microdilution method; format: functional; conditions: E28, 48 h; procedure, shortened: as §1
Candida tropicalis = assay: Antifungal activity against Candida tropicalis 156 at 500 micromol/L after 24 to 48 hrs by broth microdilution method; format: functional, organism-based; procedure, shortened: as §1
[3] = system: Trichophyton mentagrophytes; assay: Antifungal activity against Trichophyton mentagrophytes 445 after 120 hrs by broth microdilution method; format: functional; conditions: Trichophyton mentagrophytes, 445, 120 h
Procedure, shortened: (§2)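 Filamentous dermatophyte tested by broth microdilution in RPMI 1640 with glutamine, fluconazole as reference. Value expressed as IC50 relative to growth control. Read at 72 and 120 h.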

Lichtheimia corymbifera [4] = assay: Antifungal activity against Absidia corymbifera 272 after 48 hrs by broth microdilution method; format: functional; conditions: Lichtheimia corymbifera, 272, 48 h; procedure, shortened: as §1
Mycobacterium kansasii [5] = assay: Antimycobacterial activity against Mycobacterium kansasii 6509/96 after 21 days; format: functional; conditions: 6509/96, 504 h
Procedure, shortened: (§3)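 Micromethod MIC in Šula's semisynthetic medium at 37 °C. Compounds added in DMSO at 1000 down to 0.032 µmol/L. Isoniazid standard in sterile water at 0.5–250 µmol/L. Inocula: H37Rv 10^3, M. avium 10^5, M. kansasii 10^4. Read at 14 and 21 d, plus 7 d for M. kansasii.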

Mycobacterium kansasii [6] = assay: Antimycobacterial activity against Mycobacterium kansasii 6509/96 after 14 days; format: functional; conditions: 6509/96, 336 h; procedure, shortened: as §3
HepG2 = assay: Cytotoxicity against human HepG2 cells after 24 hrs by CellTiter assay; format: cell-based; conditions: HepG2, 24 h
Procedure, shortened: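 HepG2 cells (passage 27–33) in MEM with 10% FBS, L-glutamine and NEAA, seeded at 1×10^4 per well. Treated next day with compounds at 0.1–100 µM (or 0.1–25 µmol/L), triplicates, <1% DMSO, for 24 h at 37 °C, 5% CO2. MTS reagent added for 2 h, absorbance read at 490 nm. IC50 taken against untreated (100%) and 10% DMSO (0%) controls.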

Staphylococcus aureus [7] = assay: Antibacterial activity against Staphylococcus aureus CCM 4516/08 after 24 hrs by broth microdilution method; format: functional; conditions: CCM 4516/08, 24 h
Procedure, shortened: (§4)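 Broth microdilution in Mueller–Hinton broth, compounds dissolved in DMSO, tested over a dilution series from 500 downward. MIC taken as ≥95% growth reduction (IC95) versus drug-free control. Benzylpenicillin comparator. Readings at 24 and 48 h.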

Trichosporon asahii [8] = assay: Antifungal activity against Trichosporon asahii 1188 after 24 hrs by broth microdilution method; format: functional; conditions: Trichosporon asahii, 1188, 24 h; procedure, shortened: as §1
Klebsiella pneumoniae [9] = assay: Antibacterial activity against Klebsiella pneumoniae D 11750/08 at 500 micromol/L after 24 to 48 hrs by broth microdilution method; format: functional, organism-based; procedure, shortened: as §4
Mycobacterium kansasii [10] = assay: Antimycobacterial activity against Mycobacterium kansasii My 235/80 after 7 days; format: functional; conditions: My 235/80, 168 h; procedure, shortened: as §3
Candida albicans [11] = assay: Antifungal activity against Candida albicans ATCC 44859 after 48 hrs by broth microdilution method; format: functional; conditions: ATCC 44859, 48 h; procedure, shortened: as §1
Mycobacterium avium [12] = assay: Antimycobacterial activity against isoniazid, rifampicin, ethambutol and ofloxacin-resistant Mycobacterium avium My 330/88 after 14 days; format: functional; conditions: My 330/88, 336 h; procedure, shortened: as §3
[13] = system: Mycobacterium tuberculosis; assay: Antimycobacterial activity against Mycobacterium tuberculosis H37Rv My 331/88 after 14 days; format: functional; conditions: H37Rv My 331/88, 336 h; procedure, shortened: as §3
Mycobacterium kansasii [14] = assay: Antimycobacterial activity against Mycobacterium kansasii My 235/80 after 14 days; format: functional; conditions: My 235/80, 336 h; procedure, shortened: as §3
[15] = system: Mycobacterium tuberculosis; assay: Antimycobacterial activity against Mycobacterium tuberculosis H37Rv My 331/88 after 21 days; format: functional; conditions: H37Rv My 331/88, 504 h; procedure, shortened: as §3
Mycobacterium avium [16] = assay: Antimycobacterial activity against isoniazid, rifampicin, ethambutol and ofloxacin-resistant Mycobacterium avium My 330/88 after 21 days; format: functional; conditions: My 330/88, 504 h; procedure, shortened: as §3
Pichia kudriavzevii [17] = assay: Antifungal activity against Candida krusei E28 after 24 hrs by broth microdilution method; format: functional; conditions: E28, 24 h; procedure, shortened: as §1
Enterococcus sp. = assay: Antibacterial activity against Enterococcus sp. J 14365/08 at 500 micromol/L after 24 to 48 hrs by broth microdilution method; format: functional, organism-based; procedure, shortened: as §4
Nakaseomyces glabratus = assay: Antifungal activity against Candida glabrata 20/I at 500 micromol/L after 24 to 48 hrs by broth microdilution method; format: functional, organism-based; procedure, shortened: as §1
Aspergillus fumigatus [18] = assay: Antifungal activity against Aspergillus fumigatus 231 after 48 hrs by broth microdilution method; format: functional; conditions: Aspergillus fumigatus, 231, 48 h; procedure, shortened: as §1
Staphylococcus aureus [19] = assay: Antibacterial activity against methicillin-resistant Staphylococcus aureus H 5996/08 after 24 hrs by broth microdilution method; format: functional; conditions: H 5996/08, 24 h; procedure, shortened: as §4
Staphylococcus aureus [20] = assay: Antibacterial activity against Staphylococcus aureus CCM 4516/08 after 48 hrs by broth microdilution method; format: functional; conditions: CCM 4516/08, 48 h; procedure, shortened: as §4
[21] = system: Staphylococcus epidermidis; assay: Antibacterial activity against Staphylococcus epidermidis H 6966/08 after 24 hrs by broth microdilution method; format: functional; conditions: H 6966/08, 24 h; procedure, shortened: as §4
Trichosporon asahii [22] = assay: Antifungal activity against Trichosporon asahii 1188 after 48 hrs by broth microdilution method; format: functional; conditions: Trichosporon asahii, 1188, 48 h; procedure, shortened: as §1
Escherichia coli = assay: Antibacterial activity against Escherichia coli CCM 4517 at 500 micromol/L after 24 to 48 hrs by broth microdilution method; format: functional, organism-based; procedure, shortened: as §4
Aspergillus fumigatus [23] = assay: Antifungal activity against Aspergillus fumigatus 231 after 24 hrs by broth microdilution method; format: functional; conditions: Aspergillus fumigatus, 231, 24 h; procedure, shortened: as §1
Pseudomonas aeruginosa = assay: Antibacterial activity against Pseudomonas aeruginosa CCM 1961 at 500 micromol/L after 24 to 48 hrs by broth microdilution method; format: functional, organism-based; procedure, shortened: as §4
[24] = system: Trichophyton mentagrophytes; assay: Antifungal activity against Trichophyton mentagrophytes 445 after 72 hrs by broth microdilution method; format: functional; conditions: Trichophyton mentagrophytes, 445, 72 h; procedure, shortened: as §2
Klebsiella pneumoniae [25] = assay: Antibacterial activity against ESBL-positive Klebsiella pneumoniae J 14368/08 at 500 micromol/L after 24 to 48 hrs by broth microdilution method; format: functional, organism-based; procedure, shortened: as §4
[26] = system: Staphylococcus epidermidis; assay: Antibacterial activity against Staphylococcus epidermidis H 6966/08 after 48 hrs by broth microdilution method; format: functional; conditions: H 6966/08, 48 h; procedure, shortened: as §4
Staphylococcus aureus [27] = assay: Antibacterial activity against methicillin-resistant Staphylococcus aureus H 5996/08 after 48 hrs by broth microdilution method; format: functional; conditions: H 5996/08, 48 h; procedure, shortened: as §4
Mycobacterium kansasii [28] = assay: Antimycobacterial activity against Mycobacterium kansasii My 235/80 after 21 days; format: functional; conditions: My 235/80, 504 h; procedure, shortened: as §3
Mycobacterium kansasii [29] = assay: Antimycobacterial activity against Mycobacterium kansasii 6509/96 after 7 days; format: functional; conditions: 6509/96, 168 h; procedure, shortened: as §3
Lichtheimia corymbifera [30] = assay: Antifungal activity against Absidia corymbifera 272 after 24 hrs by broth microdilution method; format: functional; conditions: Lichtheimia corymbifera, 272, 24 h; procedure, shortened: as §1

| SMILES | MIC80 (Candida albicans [1]) [µM] | MIC80 (Pichia kudriavzevii [2]) [µM] | Activity (Candida tropicalis) | MIC50 [3] [µM] | MIC50 (Lichtheimia corymbifera [4]) [µM] | MIC (Mycobacterium kansasii [5]) [µM] | MIC (Mycobacterium kansasii [6]) [µM] | pIC50 (HepG2) | MIC95 (Staphylococcus aureus [7]) [µM] | MIC80 (Trichosporon asahii [8]) [µM] | Activity (Klebsiella pneumoniae [9]) | MIC (Mycobacterium kansasii [10]) [µM] | MIC80 (Candida albicans [11]) [µM] | MIC (Mycobacterium avium [12]) [µM] | MIC [13] [µM] | MIC (Mycobacterium kansasii [14]) [µM] | MIC [15] [µM] | MIC (Mycobacterium avium [16]) [µM] | MIC80 (Pichia kudriavzevii [17]) [µM] | Activity (Enterococcus sp.) | other results |
| --- | --- | --- | --- | --- | --- | --- | --- | --- | --- | --- | --- | --- | --- | --- | --- | --- | --- | --- | --- | --- | --- |
| CCOP(=O)(OCC)Oc1ccc(Cl)cc1C(=O)Nc1ccc(C(F)(F)F)cc1 | 125 (≈ 56.5 µg/mL) | > 250 | inactive | 31.2 (≈ 14.1 µg/mL) | > 250 | 2 (≈ 0.904 µg/mL) | 2 (≈ 0.904 µg/mL) | 5.63 | 31.2 (≈ 14.1 µg/mL) | 125 (≈ 56.5 µg/mL) | inactive | 1 (≈ 0.452 µg/mL) | > 250 | 4 (≈ 1.81 µg/mL) | 1 (≈ 0.452 µg/mL) | 2 (≈ 0.904 µg/mL) | 1 (≈ 0.452 µg/mL) | 4 (≈ 1.81 µg/mL) | 125 (≈ 56.5 µg/mL) | inactive | Activity (Nakaseomyces glabratus): inactive; MIC50 (Aspergillus fumigatus [18]): > 250 µM; MIC95 (Staphylococcus aureus [19]): 62.5 µM (≈ 28.2 µg/mL); MIC95 (Staphylococcus aureus [20]): 31.2 µM (≈ 14.1 µg/mL); MIC95 [21]: 31.2 µM (≈ 14.1 µg/mL); MIC80 (Trichosporon asahii [22]): 250 µM (≈ 113 µg/mL); Activity (Escherichia coli): inactive; MIC50 (Aspergillus fumigatus [23]): > 250 µM; Activity (Pseudomonas aeruginosa): inactive; MIC50 [24]: 31.2 µM (≈ 14.1 µg/mL); Activity (Klebsiella pneumoniae [25]): inactive; MIC95 [26]: 31.2 µM (≈ 14.1 µg/mL); MIC95 (Staphylococcus aureus [27]): 62.5 µM (≈ 28.2 µg/mL); MIC (Mycobacterium kansasii [28]): 2 µM (≈ 0.904 µg/mL); MIC (Mycobacterium kansasii [29]): 2 µM (≈ 0.904 µg/mL); MIC50 (Lichtheimia corymbifera [30]): > 250 µM |
| CCOP(=O)(OCC)Oc1ccc(Br)cc1C(=O)Nc1ccc(F)cc1 | > 500 | > 500 | inactive | 500 (≈ 223 µg/mL) | > 500 | 16 (≈ 7.14 µg/mL) | 8 (≈ 3.57 µg/mL) | 5.13 | > 500 | > 500 | inactive | 8 (≈ 3.57 µg/mL) | > 500 | 32 (≈ 14.3 µg/mL) | 8 (≈ 3.57 µg/mL) | 16 (≈ 7.14 µg/mL) | 8 (≈ 3.57 µg/mL) | 32 (≈ 14.3 µg/mL) | > 500 | inactive | Activity (Nakaseomyces glabratus): inactive; MIC50 (Aspergillus fumigatus [18]): > 500 µM; MIC95 (Staphylococcus aureus [19]): 500 µM (≈ 223 µg/mL); MIC95 (Staphylococcus aureus [20]): > 500 µM; MIC95 [21]: > 500 µM; MIC80 (Trichosporon asahii [22]): > 500 µM; Activity (Escherichia coli): inactive; MIC50 (Aspergillus fumigatus [23]): > 500 µM; Activity (Pseudomonas aeruginosa): inactive; MIC50 [24]: 500 µM (≈ 223 µg/mL); Activity (Klebsiella pneumoniae [25]): inactive; MIC95 [26]: > 500 µM; MIC95 (Staphylococcus aureus [27]): 500 µM (≈ 223 µg/mL); MIC (Mycobacterium kansasii [28]): 16 µM (≈ 7.14 µg/mL); MIC (Mycobacterium kansasii [29]): 8 µM (≈ 3.57 µg/mL); MIC50 (Lichtheimia corymbifera [30]): > 500 µM |
